We go through ten compounds from ChEMBL document CHEMBL1777802, “Synthesis, DNA binding, fluorescence measurements and antiparasitic activity of DAPI related diamidines” (Bioorg Med Chem, 2010).

pIC50: −log10 of the molar value.

Data set [1] deals with Poly(dA-dT)oligonucleotide.
A short description of data set [2]: Selectivity index, ratio of IC50 for rat L6 cells to IC50 for Trypanosoma brucei rhodesiense STIB900. It is filed as toxicity, cell-based. The settings on record: read-out: Ratio IC50. The method, boiled down: (§1)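 Selectivity index is IC50 on cultured L6 rat myoblasts divided by IC50 on the parasite (P. falciparum K1 or T. b. rhodesiense STIB900).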
The nature of data set [3]: Selectivity index, ratio of IC50 for rat L6 cells to IC50 for Plasmodium falciparum K1. Type of data set: toxicity, cell-based. The settings on record: read-out: Ratio IC50. The method, boiled down: as §1
The test system of another data set is L6. In words: Cytotoxicity against rat L6 cells. It is filed as cell-based. The method, boiled down:
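Cultured L6 rat myoblast cells were used for the cytotoxicity measurement, giving an IC50.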

Data set [4] deals with Trypanosoma brucei rhodesiense. Description: Antiparasitic activity against Trypanosoma brucei rhodesiense STIB900.
The next data set has as its system Plasmodium falciparum. In words: Antiparasitic activity against Plasmodium falciparum K1.
The subject of data set [5] is Trypanosoma brucei rhodesiense. Description: Ratio of DAPI IC50 to compound IC50 for Trypanosoma brucei rhodesiense STIB900.

In general, ΔTm refers to the change in melting temperature against a reference sample. For `N=C(N)c1ccc(-c2ccc(-c3nc4ccc(C(=N)N)cc4[nH]3)cc2)cc1`, the ΔTm in data set [1] is above 27 °C. For the same compound, the selectivity ratio was 2210 in data set [2] and 34000 in data set [3].

The term pIC50 denotes −log10 of the IC50, conventionally taken in molar units. Turning to `N=C(N)c1ccc(C#Cc2cc3ccc(C(=N)N)cc3[nH]2)nc1`, the pIC50 was 4.89 in the data set with L6, 6.67 in data set [4] and 7.85 in the data set with Plasmodium falciparum. Also, in data set [1], the ΔTm was found to be 12.2 °C. The selectivity ratio was 60 in data set [2] and 933 in data set [3].

Take `N=C(N)c1ccc(-c2cc3ccc(C(=N)N)cc3[nH]2)cc1` [DAPI]: in data set [1], the ΔTm is above 27 °C. Also, the selectivity ratio in data set [2] was 51.

With `Cl.Cl.N=C(N)c1ccc(-c2ccc(-c3cc4cc(C(=N)N)ccc4[nH]3)cc2)cc1`, the negative-log IC50 (pIC50) in the data set on L6 is 4.41; in data set [4], 8.40; in the data set on Plasmodium falciparum, 9.15. Moreover, the Ratio IC50 in data set [5] turned out to be 4.5. In data set [1], the shift in melting temperature (ΔTm) stood at 20.9 °C. Further, the selectivity ratio in data set [2] stood at 9720; in data set [3], 55600.

`N=C(N)c1ccc2cc(C#Cc3ccc(C(=N)N)nc3)[nH]c2c1`: the pIC50 with L6 is 5.80; in data set [4], 8.52; in the data set on Plasmodium falciparum, 8.51. Also, the ΔTm in data set [1] worked out at 19.1 °C. For the same compound, the selectivity ratio in data set [2] was 533; in data set [3] it was 516.

For the compound `Cl.Cl.N=C(N)c1ccc(-c2ccc(-c3cc4ccc(C(=N)N)cc4[nH]3)cc2)cc1`, the Ratio IC50 in data set [5] was determined as 9. Also, the thermal shift (ΔTm) in data set [1] is above 27 °C. Moreover, the selectivity ratio in data set [2] worked out at 5250; in data set [3], 3180.

In turn, `N=C(N)c1ccc(-c2ccc(-c3ccc(C(=N)N)cc3)o2)cc1` [FURAMIDINE] showed a negative logarithm of the IC50 (pIC50) in the data set with L6 of 5.17.

As for `N=C(N)c1ccc2cc(-c3ccc(-c4ccccc4)cc3)[nH]c2c1`, the pIC50 in the data set with L6 is 5.08; in data set [4] it was 5.06; with Plasmodium falciparum, 6.07. For the same compound, the ΔTm in data set [1] amounted to 16 °C. The selectivity ratio in data set [2] came out at 0.96; in data set [3] it was 9.8.

Regarding `Cl.Cl.N=C(N)c1ccc2cc(C#Cc3ccc(C(=N)N)c(F)c3)[nH]c2c1`, the figures for the pIC50 (in the data set with L6; in data set [4]; in the data set with Plasmodium falciparum) were 5.35, 8.05 and 8.23, respectively. For the same compound, the “Ratio IC50” value in data set [5] was found to be 2. For the same compound, the ΔTm in data set [1] is 16 °C. For the same compound, the selectivity ratio in data set [2] stood at 500; in data set [3], 763.

Consider `Cl.Cl.N=C(N)c1ccc(C#Cc2cc3ccc(C(=N)N)cc3[nH]2)cc1`, for which the values for the pIC50 (in the data set with L6; in data set [4]; in the data set with Plasmodium falciparum) were 5.06, 8.22 and 8.42, respectively. In addition, the Ratio IC50 in data set [5] worked out at 3. The ΔTm in data set [1] stood at 19 °C. In addition, the figures for the selectivity ratio in data set [2] and in data set [3] were 1450 and 2290, respectively.
